{"source": "ChEMBL document CHEMBL3351588", "about": "“Design, synthesis and biological evaluation of N-alkyl or aryl substituted isoindigo derivatives as potential dual cyclin-dependent kinase 2 (CDK2)/glycogen synthase kinase 3β (GSK-3β) phosphorylation inhibitors” (Eur J Med Chem, 2014)", "key": {"K562 [1]": {"tested_on": "K562", "assay": "Induction of cell cycle arrest in human K562 cells assessed as accumulation at S phase at 5 uM after 24 hrs by propidium iodide staining based flow cytometry (reference value: 44.90%)", "format": "functional"}, "K562 [2]": {"tested_on": "K562", "assay": "Induction of cell cycle arrest in human K562 cells assessed as accumulation at G2/M phase at 10 uM after 24 hrs by propidium iodide staining based flow cytometry (reference value: 18.96%)", "format": "functional"}, "[3]": {"assay": "Cytotoxicity against human VEC cells after 48 hrs by SRB assay", "format": "cell-based", "in_short": "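Cells seeded at 5 × 10³ per well and allowed to attach for 12 h, then exposed to a range of drug concentrations in their own medium for 48 h. Fixed with ice-cold TCA for 1 h at 4 °C, washed, then stained with 0.4% SRB for 30 min at room temperature. IC50 is the mean of three independent experiments.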"}, "K562 [4]": {"tested_on": "K562", "assay": "Induction of apoptosis in human K562 cells assessed as viable cells level at 15 uM after 24 hrs by Annexin V-FITC/propidium iodide staining based flow cytometry (reference value: 97.64%)", "format": "functional", "in_short": "(§1)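 K562 cells exposed for 24 h or 48 h to 0, 5.0, 10.0, 15.0, 20.0 or 30.0 µM; vehicle DMSO 0.5% v/v. Cells stained with FITC-Annexin V, then counterstained with PI, and analysed by FACScan flow cytometry. Quadrants: Annexin V−/PI− viable; Annexin V+/PI− early apoptotic; Annexin V+/PI+ late apoptotic/necrotic.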"}, "K562 [5]": {"tested_on": "K562", "assay": "Induction of apoptosis in human K562 cells assessed as early apoptotic cells level at 30 uM after 24 hrs by Annexin V-FITC/propidium iodide staining based flow cytometry (reference value: […])", "format": "functional"}, "K562 [6]": {"tested_on": "K562", "assay": "Induction of apoptosis in human K562 cells assessed as necrotic cells level at 30 uM after 48 hrs by Annexin V-FITC/propidium iodide staining based flow cytometry (reference value: 0.01%)", "format": "functional", "in_short": "as §1"}, "K562 [7]": {"tested_on": "K562", "assay": "Induction of apoptosis in human K562 cells assessed as necrotic cells level at 30 uM after 24 hrs by Annexin V-FITC/propidium iodide staining based flow cytometry (reference value: 0.0%)", "format": "functional", "in_short": "as §1"}, "K562 [8]": {"tested_on": "K562", "assay": "Induction of apoptosis in human K562 cells assessed as late apoptotic cells level at 10 uM after 48 hrs by Annexin V-FITC/propidium iodide staining based flow cytometry (reference value: 0.54%)", "format": "functional", "in_short": "as §1"}, "K562 [9]": {"tested_on": "K562", "assay": "Induction of apoptosis in human K562 cells assessed as late apoptotic cells level at 20 uM after 24 hrs by Annexin V-FITC/propidium iodide staining based flow cytometry (reference value: 0.79%)", "format": "functional", "in_short": "as §1"}, "K562 [10]": {"tested_on": "K562", "assay": "Induction of apoptosis in human K562 cells assessed as early apoptotic cells level at 10 uM after 24 hrs by Annexin V-FITC/propidium iodide staining based flow cytometry (reference value: […])", "format": "functional"}, "K562 [11]": {"tested_on": "K562", "assay": "Induction of cell cycle arrest in human K562 cells assessed as reduction in accumulation at G0/G1 phase after 24 hrs by propidium iodide staining based flow cytometry", "format": "functional"}, "K562 [12]": {"tested_on": "K562", "assay": "Induction of apoptosis in human K562 cells assessed as necrotic cells level at 10 uM after 48 hrs by Annexin V-FITC/propidium iodide staining based flow cytometry (reference value: 0.01%)", "format": "functional", "in_short": "as §1"}, "K562 [13]": {"tested_on": "K562", "assay": "Induction of apoptosis in human K562 cells assessed as late apoptotic cells level at 30 uM after 48 hrs by Annexin V-FITC/propidium iodide staining based flow cytometry (reference value: 0.54%)", "format": "functional", "in_short": "as §1"}, "K562 [14]": {"tested_on": "K562", "assay": "Induction of apoptosis in human K562 cells assessed as viable cells level at 5 uM after 48 hrs by Annexin V-FITC/propidium iodide staining based flow cytometry (reference value: 99.21%)", "format": "functional", "in_short": "as §1"}, "K562 [15]": {"tested_on": "K562", "assay": "Reduction in cyclin A protein expression in human K562 cells at 5 to 30 uM after 24 hrs by Western blotting method", "format": "functional, cell-based"}}, "note": "pIC50: −log10 of the molar value."}
{"molecule": "COc1ccc(N2C(=O)/C(=C3/C(=O)Nc4ccccc43)c3ccccc32)cc1", "values": [{"measurement": "Activity", "setting": "K562 [1]", "value": 46.03, "unit": "%"}, {"measurement": "Activity", "setting": "K562 [2]", "value": 14.31, "unit": "%"}, {"measurement": "pIC50", "setting": "[3]", "value": "< 3.70"}, {"measurement": "Activity", "setting": "K562 [4]", "value": 90.17, "unit": "%"}, {"measurement": "Activity", "setting": "K562 [5]", "value": 23, "unit": "%"}, {"measurement": "Activity", "setting": "K562 [6]", "value": 1.3, "unit": "%"}, {"measurement": "Activity", "setting": "K562 [7]", "value": 0, "unit": "%"}, {"measurement": "Activity", "setting": "K562 [8]", "value": 1.39, "unit": "%"}, {"measurement": "Activity", "setting": "K562 [9]", "value": 12.65, "unit": "%"}, {"measurement": "Activity", "setting": "K562 [10]", "value": 4.4, "unit": "%"}, {"measurement": "Activity", "setting": "K562 [11]", "value": "Dose-dependent effect"}, {"measurement": "Activity", "setting": "K562 [12]", "value": 0.02, "unit": "%"}, {"measurement": "Activity", "setting": "K562 [13]", "value": 42.09, "unit": "%"}, {"measurement": "Activity", "setting": "K562 [14]", "value": 97.78, "unit": "%"}, {"measurement": "inhibition", "setting": "K562 [15]", "value": "Dose-dependent effect"}]}
